SKKanGAS inh: SKKanGAS growth inhibition. S. pyogenes SKKanGAS, kanamycin growth, BacTiter-Glo, 6 h. inhibition, % at 7.5 µM. actives 1.3% (n = 300,000). AID 1662;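 active means mean replicate score, as percent of positive control median, at least 50; inconclusive means mean below 50 but one replicate at or above 50; inactive means mean and every replicate below 50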;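 further: strain carries kanamycin resistance gene driven by streptokinase promoter and grows in 40 µg/ml kanamycin; loss of luminescence reflects streptokinase promoter inhibition or plain growth inhibition; 0% = median of DMSO wells and 100% = positive control at its reference dose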
Cl transport mod: modulates chloride dependent transport by human KCC2; Q9H2X9; KCC2 cells, thallium flux FluoZin-2 fluorescence; B-score of Tl+ flux slope (higher = more flux/activation; lower = inhibition) at 10 µM; actives 2.2% (n = 190,000); AID 1456;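 active means thallium flux slope and its plate-corrected score both differing from the plate sample mean at a set confidence after two filtering rounds, in either direction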;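 further: slope of fluorescence scaled to starting intensity during 10 to 20 s after thallium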
WT yeast gro inh: growth inhibition of WT yeast, mitochondrial fusion screen | mitochondrial fusion phenotypic screen, WT strain | inhibition, % at 10 µM | actives 2.1% (n = 190,000) | AID 1362; in the data active means inhibition above about 58%; tested in S. cerevisiae
Ins promoter up: MIN6 insulin promoter up-regulation; MIN6 insulin promoter-GFP reporter, high-content imaging; active compounds read high; z-score at 5 µM; actives 0.3% (n = 190,000);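 active means z-score above 3 at 5 µM with at least 500 cells counted in the well; inconclusive means wells under 500 cells, flagged as cytotoxic or low count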
Rad51 HR inh: Rad51 (human) homologous recombination inhibition; actives 0.085% (n = 200,000); Q06609; inhibition, % at 10 µM; AID 1385; hRad51 DNA strand exchange, fluorescence dequenching;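 active means inhibition above 40% at the single screening dose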;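 further: 0% = DMSO control wells and 100% = blanks with heterologous ssDNA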
Target sequence (Q06609 whole entry, looked up): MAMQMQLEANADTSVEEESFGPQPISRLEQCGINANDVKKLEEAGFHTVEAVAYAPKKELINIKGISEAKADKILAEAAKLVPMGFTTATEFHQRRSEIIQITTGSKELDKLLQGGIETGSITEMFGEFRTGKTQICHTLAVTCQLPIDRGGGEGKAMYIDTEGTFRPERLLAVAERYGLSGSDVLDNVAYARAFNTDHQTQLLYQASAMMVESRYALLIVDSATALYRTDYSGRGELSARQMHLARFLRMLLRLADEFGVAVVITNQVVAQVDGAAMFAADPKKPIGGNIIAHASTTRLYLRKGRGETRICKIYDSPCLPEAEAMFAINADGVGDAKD
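Test system: preformed human Rad51 ssDNA filaments; also added: Donor/quencher-labelled 47-bp dsDNA substrate; doses: 10 µM final, single point; times: 37 °C 15-min filament assembly, 30-min compound preincubation, 15-min exchange; detection: FRET fluorescence dequenching, excitation 485 nm, emission 520 nm; read-out basis: Fluorescence-based percent inhibition, control- and blank-normalised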
Autophagy mod: modulators of autophagy | MEF GFP-LC3 puncta imaging; test concentration mostly 10 µM | calls only at 10 µM (by protocol) | actives 0.98% (n = 190,000) | AID 463193;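 active means percentage of spot-positive cells more than 3 SD above its plate mean, without a fluorescence outlier flag or 80% toxicity; inconclusive means no clear call, values can overlap the other calls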;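 further: spot-positive cell cutoff set from DMSO-treated cells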
An asterisk follows results filed as active; i = inactive; ? = inconclusive; · = no result given; + = active, no number. Sampled rows, rich in hits. Any-hit rate of the full collection: about 4.2%.

SMILES	SKKanGAS inh	Cl transport mod	WT yeast gro inh	Ins promoter up	Rad51 HR inh	Autophagy mod
CC(C)CNC(=S)N1CCN(C(c2ccccc2)c2ccccc2)CC1	-3.5	-0.524	69.8*	-0.26	0.5	i
O=C(OCCN1C(=O)c2ccccc2C1=O)c1cc(S(=O)(=O)N2CCOCC2)ccc1Cl	·	·	26.8	0.57	-1.2	i
COCCCN(CC(=O)O)S(=O)(=O)c1cccc(Cl)c1	2.1	-0.796	-8.6	-0.02	8.4	i
O=C(Nc1ccc2c(c1)nc1n2CCOC1)c1ccco1	-3.3	-0.172	-0.1	0.39	6.2	i
Oc1ccc(-c2csc(-c3cccnc3)n2)c(O)c1	-10.4	-1.59	-4.8	0.37	-2.6	i
CC(C)=CCc1c2c(c(O)c3c(=O)c4c(oc13)-c1cc(O)c(O)cc1OC4C=C(C)C)C=CC(C)(C)O2 (centres undefined)	93.1*	·	·	·	-13.6	·
Cc1ccc(-n2cc(CN(C)Cc3nccn3C)c(-c3ccc(F)cc3)n2)cc1	-7.3	·	76.4*	-0.49	6.1	i
CCC(CC)c1nnc(NC(=O)C2=NNC(=O)CC2)s1	-5.1	-0.554	5.3	·	-7.4	i
O=C(CN(C(=O)c1csnn1)c1ccc(Cl)cc1)NCCc1ccccc1	7.0	·	·	·	·	·
COc1cccc(C(=O)CN2C(=O)C(C)(C)Oc3ccc(C(=O)N4CCCCCC4)cc32)c1	-3.9	0.431	11.1	3.58*	-0.3	i
CCc1nnc(NC(=O)Nc2ccccc2OC)s1	-10.2	-0.189	58.5*	-0.52	1.6	i
CC1(C)Cc2ccccc2C(/C(=N\Nc2cccc(Cl)c2)C(N)=O)=N1	-18.6	1.2	60.0*	-0.58	3.4	i
NNc1nc(-c2ccccc2)c2cc(Br)ccc2n1	65.1*	·	·	·	·	·
CCOC(=O)C1CCCN(C(=O)c2ccc3c(c2)N(C)C(=O)/C(=C/c2ccccc2Cl)S3)C1 (centres undefined)	104.9*	·	·	·	·	·
COc1ccc(Nc2nc(-c3cccs3)nc3ccccc23)cc1S(=O)(=O)N1CCOCC1	29.8	·	·	·	·	·
O=C(NNC(=S)NC1CCCCC1)c1cccs1	-4.2	-1.04	12.8	-0.19	·	i
CC1(C)Cc2nc3scc(NC(=O)c4ccccc4)c3cc2CO1	3.7	-1.66	·	-0.03	8.9	·
O=C1N/C(=N\N=C\c2ccccn2)SC1Cc1cccc(SC(F)F)c1 (centres undefined)	94.2*	·	9.6	·	-3.7	i
Cc1nn(C(C)C(=O)NC(C)CCc2ccccc2)c(=O)c2cc3occc3n12 (centres undefined)	-0.1	·	·	·	·	·
CCN(CC)S(=O)(=O)c1ccc(C(=O)NCC(c2ccc(OC)cc2)N2CCOCC2)cc1 (centres undefined)	1.7	1.09	-13.3	-0.35	-13.4	i
COCCNC(=O)c1c(NC(=O)c2nc(SC)ncc2Cl)sc2c1CCCC2	6.2	·	5.3	0.42	-14.5	+
CCc1ccc2nc3sc(C(=O)N4CCc5ccccc54)c(N)c3cc2c1	2.3	0.128	3.1	4.93*	-20.8	+
CC1C/C(=N/Nc2nc3ccccc3[nH]2)CC(C)(C)C1 (centres undefined)	60.1*	0.738	13.3	-1.81	·	i
CC1(C(=O)OCC(=O)Nc2nc(-c3ccc(F)c(F)c3)cs2)CC1(Cl)Cl (centres undefined)	71.1*	·	·	·	·	·
O=C(CSc1ccc([N+](=O)[O-])cn1)Nc1cc(C(F)(F)F)ccc1N1CCOCC1	11.0	·	·	·	·	·
SMILES	SKKanGAS inh	Cl transport mod	WT yeast gro inh	Ins promoter up	Rad51 HR inh	Autophagy mod
O=C(Oc1ccc2c3c(c(=O)oc2c1)CCCC3)c1cccs1	20.2	0.133	5.7	0.53	5.9	i
Cc1ccc(C(=O)n2c3ccccc3c3ccccc32)cc1	67.0*	·	16.2	·	-3.8	i
Cc1cc[n+]2n1CC(O)C2 (centres undefined)	1.3	-0.553	·	0.21	21.8	·
Cc1ccc(NC(=O)c2nc[nH]c2C(=O)N[C@@H](C)c2ccccc2)cc1	66.1*	2.98	74.3*	-0.42	-4.5	i
CCOC(=O)c1cnn(-c2nc(-c3ccccc3F)cs2)c1C(F)(F)F	51.9*	·	6.6	0.21	-0.5	i
O=c1[nH]cnc2scc(-c3ccccc3)c12	-2.2	0.0491	-5.0	0.28	1.6	i
Cc1ccc(SCC(=O)NC(=O)NCCC(C)C)c(C)c1	5.1	-0.474	-1.5	-0.6	16.4	i
Cc1cc2[nH]c3c(c[n+](C)c4ccccc34)c2cc1C	4.9	-0.697	39.7	?	33.5	+
O=C(O)c1cn(-c2ccc(N3CCCC3)c(F)c2)c2c(F)c(F)c(F)cc2c1=O	13.2	0.607	78.0*	-0.6	·	i
COc1ccc(C(=O)Nc2ccc(NC(=O)c3ccccn3)cn2)cc1	-5.3	·	·	·	·	·
Cc1ccc(N=Cc2cccc(O)c2O)c(C)c1	57.2*	·	·	0.07	-0.2	i
Cc1ccc(-c2cc(-c3ccccc3)c(C#N)c(N)n2)o1	10.1	-3.12	64.9*	-0.07	-14.3	i
Cc1cc(Br)ccc1NC(=O)CN(C)C(=O)CSCc1ccccc1	-4.6	·	·	·	·	·
CCn1c(NC(=O)c2ccc(C)cc2)c2ccccc2nc1=O	0.6	-0.683	-17.7	-0.2	0.6	i
CC1=C(C(=O)Nc2cccc(C(=O)N3CCC(C(N)=O)CC3)c2)SCCO1	-10.2	·	·	·	·	·
Oc1oc(-c2cccc3ccccc23)nc1/C=N/c1nccs1	7.6	23.9*	9.9	-0.01	-43.8	i
Cc1nnc(SC(C)C#N)n1-c1ccccc1 (centres undefined)	3.8	-0.111	-12.3	0.25	-1.0	i
O=C(Nc1ccccc1)Nc1ccc(C(=O)N2CCCC2)cc1	?	-1.39	62.2*	0.52	·	i
Cc1nnc(NC(=O)c2oc3cc(C)c(C)cc3c2C)s1	·	0.0869	7.0	0.55	0.3	+
CC(C)COn1c(=S)[nH]c2ccccc2c1=O	-5.5	49*	12.1	-0.15	0.7	i
O=C1c2ccccc2CCCC12N=NCC2c1cccc2ccccc12 (centres undefined)	49.8*	-0.0118	-14.3	0.54	·	i
CCOc1ccccc1C(=O)OCC(=O)Nc1nnc(-c2ccccc2)o1	77.2*	·	·	·	·	·
FC(F)Sc1ccc(NC(=S)NC2CCCCC2)cc1	12.1	0.742	40.8	0.89	-1.4	i
Cc1ccc(Nc2nc(N)c([N+](=O)[O-])c(N3CCC(C)CC3)n2)cc1C	22.3	0.0145	95.2*	-0.4	8.9	i
S=c1[nH]nc(-c2ccco2)n1/N=C/c1ccc(Cl)c(Cl)c1	1.0	3.9	75.9*	0.25	-9.4	i
COc1ccc(NC(=O)CCCn2nc(C)c3c(C)n(-c4ccccc4)nc3c2=O)cc1	2.6	·	·	·	·	·
O=C(CN1CCN(c2ccccn2)CC1)N1c2ccccc2Sc2ccc(C(F)(F)F)cc21	9.3	-0.233	66.4*	-1.34	3.3	i
